From PubChem BioAssay come the findings set out here.

The nature of experiment [1]: Her2 expression decrease, cell viability multiplex – SKBR3 breast tumor cells, AlphaScreen, ATP viability, primary screen (AID 461;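 active = Her2 level under about 52% in both replicate screens, with viability over 70% of control, limit read from the data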;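 for Her2 level: lower value means less Her2 protein in the cells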;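 for viability: percent of carrier control wells set as 100% viability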). Conditions: SKBR3 Her2 protein level, 18-24 h, measured here: SKBR3 viability, ATP luminescence, at 10 µM. For orientation: In Alpha technology, singlet oxygen from a donor bead excites a nearby acceptor bead.
In experiment [2] the target is Receptor tyrosine-protein kinase erbB-2 (Homo sapiens) (UniProt P04626). Described as above. The following applies: 18-24 h, at 10 µM, stronger effect = lower value.
Receptor tyrosine-protein kinase erbB-2 (Homo sapiens), sequence (P04626 whole entry, looked up): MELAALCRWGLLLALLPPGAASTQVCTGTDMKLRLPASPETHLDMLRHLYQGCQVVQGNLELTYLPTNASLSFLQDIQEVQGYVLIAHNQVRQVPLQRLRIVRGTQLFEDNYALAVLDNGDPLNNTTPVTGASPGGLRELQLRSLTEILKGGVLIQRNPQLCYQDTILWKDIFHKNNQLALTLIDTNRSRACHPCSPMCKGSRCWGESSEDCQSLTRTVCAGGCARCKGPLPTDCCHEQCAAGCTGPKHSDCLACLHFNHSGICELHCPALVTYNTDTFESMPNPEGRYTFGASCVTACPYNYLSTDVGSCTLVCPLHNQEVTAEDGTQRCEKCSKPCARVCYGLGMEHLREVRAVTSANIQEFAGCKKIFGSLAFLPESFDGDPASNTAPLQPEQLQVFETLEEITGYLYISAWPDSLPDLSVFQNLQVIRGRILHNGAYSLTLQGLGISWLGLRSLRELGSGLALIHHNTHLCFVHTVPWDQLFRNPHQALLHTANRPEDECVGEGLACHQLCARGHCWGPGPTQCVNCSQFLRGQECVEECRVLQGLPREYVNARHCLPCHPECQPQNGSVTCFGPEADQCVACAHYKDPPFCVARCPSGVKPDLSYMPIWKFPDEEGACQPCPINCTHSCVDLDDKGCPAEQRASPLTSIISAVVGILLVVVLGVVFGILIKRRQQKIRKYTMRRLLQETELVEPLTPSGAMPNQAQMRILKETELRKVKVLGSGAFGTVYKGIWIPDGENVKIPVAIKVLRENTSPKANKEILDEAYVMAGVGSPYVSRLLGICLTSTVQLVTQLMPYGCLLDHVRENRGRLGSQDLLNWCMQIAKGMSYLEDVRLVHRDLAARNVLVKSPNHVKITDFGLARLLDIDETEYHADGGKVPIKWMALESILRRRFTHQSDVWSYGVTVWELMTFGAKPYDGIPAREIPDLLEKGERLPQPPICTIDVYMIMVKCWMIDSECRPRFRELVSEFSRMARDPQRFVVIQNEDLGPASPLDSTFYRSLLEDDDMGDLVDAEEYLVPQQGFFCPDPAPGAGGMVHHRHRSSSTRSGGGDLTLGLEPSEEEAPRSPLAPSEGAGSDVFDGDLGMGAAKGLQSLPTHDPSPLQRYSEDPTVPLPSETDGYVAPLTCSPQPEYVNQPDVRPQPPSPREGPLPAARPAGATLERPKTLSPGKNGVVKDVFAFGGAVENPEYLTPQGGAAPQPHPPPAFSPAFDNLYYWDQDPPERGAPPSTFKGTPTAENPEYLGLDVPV
Experiment [3] can be described thus: reduced viability of SK-BR-3 breast cancer cells – cell-based, 24 h, human, pilot screen (AID 572;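 active = viability at or below 10% of carrier control in both of two separate runs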;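 note: compound exposure lasted between 18 and 24 h rather than exactly 24 h; 100% = carrier-treated control wells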). Conditions: SK-BR-3 viability, CellTiter-Glo luminescence, at 10 µM, stronger effect = lower value. For orientation: ATP-based viability assays read luminescence as a measure of living cells.
Experiment [4] can be described thus: HUVEC growth inhibition – cell-based, human, primary screen (AID 575;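 active = viability at or below 30% in both replicate assays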;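 note: 100% = median of untreated cell wells with 0.1% DMSO on each plate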). The following applies: HUVEC proliferation, CellTiter-Glo luminescence, 72 h; at 10 µM; stronger effect = lower value. A digest of the protocol: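 Assay system: Primary human umbilical vein endothelial cells | Quantity: 1250 cells per well | Medium: Supplemented EBM, 2% fetal bovine serum | Detection: CellTiter-Glo luminescence measuring cellular ATP | Read-out: % viability vs DMSO wells | Plate: Collagen-coated 384-well format | Times: 72 h exposure, 37 °C, 5% CO2, 30 min RT equilibration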

A short description of experiment [5]: H69AR cell proliferation blockers – human, duplicate replicates, primary screen (AID 580).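 Note: 100% = mean luminescence of untreated wells and 0% = no signal.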 The following applies: H69AR lung tumor cells viability, ATP luminescence, 72 h; at 10 µM; stronger effect = lower value.
Experiment [6] is described as follows: MRP1 drug-resistance reversers in H69AR cells – cell-based, doxorubicin co-treatment, pilot screen (AID 601;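 active = viability loss from added drug above about 55%, and viability with drug at most 40%, in both replicates, limit read from the data, passing the limit was not always enough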). Conditions: CellTiter-Glo, 72 h, at 10 µM; for differential viability (reversal): stronger effect = higher value.
A short description of experiment [7]: yeast transport mutant growth inhibition pilot in 384-well plates, post-Golgi transport modulator project (AID 636; in the data active = inhibition above about 31%). Conditions: absorbance 615 nm, about 18 h, stronger effect = higher value.
Experiment [8] in a line: growth suppression of yeast trafficking mutant, preliminary HTS, modulators of trafficking downstream of Golgi apparatus project, 1536-format plate, OD 615 nm (AID 637; in the data active = inhibition above about 30%). Conditions: yeast transport mutant growth, absorbance 615 nm, 18 h; stronger effect = higher value.
Setting [9] is: H69AR cells + 2 uM doxorubicin, measured here: viability with 2 uM doxorubicin, stronger effect = lower value.
[10] abbreviates: H69AR cells, compound alone cytotoxicity.

Active and inactive are the calls of the source.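 Rule for the calls, unless noted: active = viability at or under a set limit in both replicates, limit being median viability minus 3 SD (cut at about 48% in these data, passing the limit was not always enough); inconclusive = at or under the limit in just one replicate; inactive = at or above the limit in both replicates.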

For the molecule `CCCS(=O)(=O)N1CCCC(C(=O)N2CCC(Cc3ccccc3)CC2)C1` (stereo not given), the viability (in general, a read-out of living cells in per cent, often relative to untreated cells) in experiment [1] is 91.5%; in experiment [3], 91.5% (inactive); in experiment [4], 85.9% (inactive); in experiment [5] it was 98.7% (inactive); in experiment [6] (setting [9]) it was 97.1%; in experiment [6] (setting [10]), 98.7%. The Her2 level in experiment [2] was 96.5% (inactive). The differential viability (reversal) in experiment [6] (H69AR cells + 2 uM doxorubicin) was 1.65% (inactive). The inhibition (as a rule, the relative decrease from the control value, in per cent) in experiment [7] was -1.32% (inactive); in experiment [8] it was 4.92% (inactive).
Regarding `CC(=O)c1nnn(-c2nc(N3CCCC3)nc(N(c3ccccc3)c3ccccc3)n2)c1C`, the viability is 87% in experiment [1]; 87% (inactive) in experiment [3]; 97.8% (inactive) in experiment [4]; 82.7% (inactive) in experiment [5]; 77% in experiment [6] (setting [9]); 82.7% in experiment [6] (setting [10]). Further, the Her2 level in experiment [2] was 76% (inactive). Moreover, the differential viability (reversal) in experiment [6] (H69AR cells + 2 uM doxorubicin) is 5.7% (inactive). Also, the inhibition in experiment [7] was -2.89% (inactive); in experiment [8] it was -3.45% (inactive).
For the molecule `Cn1c2ccccc2c2ncn(CCCN3CCOCC3)c(=O)c21`, the viability in experiment [1] was 89%; in experiment [3], 89% (inactive); in experiment [4] it was 101% (inactive); in experiment [5] it was 94.6% (inactive); in experiment [6] (setting [9]) it was 92.9%; in experiment [6] (setting [10]) it was 94.6%. The Her2 level in experiment [2] was 93% (inactive). Besides, the differential viability (reversal) in experiment [6] (H69AR cells + 2 uM doxorubicin) is 1.77% (inactive). For the same molecule, the inhibition is -7.6% (inactive) in experiment [7] and -7.94% (inactive) in experiment [8].
In the case of `CCN1C(=O)CC(C(=O)Nc2ccc(F)cc2)SC1=Nc1ccc2c(c1)OCO2` (stereo not given), the viability in experiment [1] was 136%; in experiment [3], 136% (inactive); in experiment [4] it was 79.7% (inactive); in experiment [5] it was 86.4% (inactive); in experiment [6] (setting [9]) it was 80.4%; in experiment [6] (setting [10]), 86.4%. For the same molecule, in experiment [2], the Her2 level is 97% (inactive). For the same molecule, the differential viability (reversal) in experiment [6] (H69AR cells + 2 uM doxorubicin) was 6.02% (inactive). For the same molecule, the inhibition was -2.53% (inactive) in experiment [7] and -1.61% (inactive) in experiment [8].
`CCCn1c(SCC(=O)N2CCCc3ccccc32)nnc1-c1ccccn1`: the viability in experiment [1] was 84.5%; in experiment [3] it was 84.5% (inactive); in experiment [4] it was 103% (inactive); in experiment [5], 95.1% (inactive); in experiment [6] (setting [9]), 93.2%; in experiment [6] (setting [10]), 95.1%. Further, the Her2 level in experiment [2] was 102% (inactive). Besides, the differential viability (reversal) in experiment [6] (H69AR cells + 2 uM doxorubicin) is 1.95% (inactive). In addition, the results for the inhibition in experiment [7] and in experiment [8] were -4.67% (inactive) and 5.16% (inactive), respectively.
For `Cc1c(C(=O)O)oc2ccc(S(=O)(=O)NCc3ccccc3)cc12`, the viability is 105% in experiment [1]; 105% (inactive) in experiment [3]; 113% (inactive) in experiment [4]; 106% (inactive) in experiment [5]; 105% in experiment [6] (setting [9]); 106% in experiment [6] (setting [10]). The Her2 level in experiment [2] is 113% (inactive). The differential viability (reversal) in experiment [6] (H69AR cells + 2 uM doxorubicin) was 0.815% (inactive). Also, the inhibition is -3.42% (inactive) in experiment [7] and -6.51% (inactive) in experiment [8].
Consider `COc1ccc(OC)c(S(=O)(=O)Nc2ccc(C(N)=O)cc2)c1`, for which the viability was 98.5% in experiment [1]; 98.5% (inactive) in experiment [3]; 110% (inactive) in experiment [4]; 94% (inactive) in experiment [5]; 88.4% in experiment [6] (setting [9]); 94% in experiment [6] (setting [10]). In experiment [2], the Her2 level is 91% (inactive). Moreover, the differential viability (reversal) in experiment [6] (H69AR cells + 2 uM doxorubicin) was 5.67% (inactive). In addition, the inhibition in experiment [7] was -4.61% (inactive); in experiment [8], -2.3% (inactive).
On to `Cc1nc(CCNC(=O)c2ccccc2)cs1`, for which the viability is 92.5% in experiment [1]; 92.5% (inactive) in experiment [3]; 106% (inactive) in experiment [4]; 98.5% (inactive) in experiment [5]; 90.6% in experiment [6] (setting [9]); 98.5% in experiment [6] (setting [10]). The Her2 level in experiment [2] is 95% (inactive). In addition, the differential viability (reversal) in experiment [6] (H69AR cells + 2 uM doxorubicin) was 7.85% (inactive). The figures for the inhibition in experiment [7] and in experiment [8] were 0.27% (inactive) and 4.03% (inactive), respectively.
As to `Cc1cc(OCC(O)CN2CCN(CCO)CC2)ccc1C(C)C` (stereo not given), the viability in experiment [1] is 86.5%; in experiment [3] it was 86.5% (inactive); in experiment [4] it was 101% (inactive); in experiment [5], 95.3% (inactive); in experiment [6] (setting [9]) it was 84.8%; in experiment [6] (setting [10]) it was 95.3%. For the same molecule, in experiment [2], the Her2 level was 96% (inactive). Also, the differential viability (reversal) in experiment [6] (H69AR cells + 2 uM doxorubicin) is 10.5% (inactive). The results for the inhibition in experiment [7] and in experiment [8] were -2.21% (inactive) and -1.67% (inactive), respectively.
As for `CCCN1C2CCCC1CC(NC(=O)Nc1cccc(C(C)=O)c1)C2` (stereo not given), the viability was 105% in experiment [1]; 105% (inactive) in experiment [3]; 94.8% (inactive) in experiment [4]; 94.3% (inactive) in experiment [5]; 96.5% in experiment [6] (setting [9]); 94.3% in experiment [6] (setting [10]). Besides, in experiment [2], the Her2 level is 77% (inactive). For the same molecule, the differential viability (reversal) in experiment [6] (H69AR cells + 2 uM doxorubicin) was -2.24% (inactive). Besides, the figures for the inhibition in experiment [7] and in experiment [8] were -1.95% (inactive) and -0.95% (inactive), respectively.
As for `c1cncc(-c2nnc(-c3ccco3)o2)c1`, the viability in experiment [1] is 106%; in experiment [3], 106% (inactive); in experiment [4] it was 86.3% (inactive); in experiment [5], 105% (inactive); in experiment [6] (setting [9]), 89%; in experiment [6] (setting [10]), 105%. Besides, the Her2 level in experiment [2] is 114% (inactive). Moreover, in experiment [6] (H69AR cells + 2 uM doxorubicin), the differential viability (reversal) is 16% (inactive). Besides, the inhibition in experiment [7] is -4.93% (inactive); in experiment [8], -7.58% (inactive).
Consider `COc1ccc(N(C(=O)c2ccco2)C(C(=O)NC2CCCC2)c2ccc(N(C)C)cc2)cc1OC` (stereo not given), for which the viability in experiment [1] was 100%; in experiment [3], 100% (inactive); in experiment [4], 91.2% (inactive); in experiment [5], 90% (inactive); in experiment [6] (setting [9]), 105%; in experiment [6] (setting [10]) it was 90%. Further, in experiment [2], the Her2 level was 123% (inactive). In addition, in experiment [6] (H69AR cells + 2 uM doxorubicin), the differential viability (reversal) is -14.6% (inactive). In addition, the values for the inhibition in experiment [7] and in experiment [8] were -1.3% (inactive) and -8.5% (inactive), respectively.
On to `CC1CCCN(C(=O)c2cc(F)c(F)cc2Cl)C1` (stereo not given), for which the viability in experiment [1] is 99%; in experiment [3], 99% (inactive); in experiment [4] it was 104% (inactive); in experiment [5], 89.2% (inactive); in experiment [6] (setting [9]) it was 94.1%; in experiment [6] (setting [10]), 89.2%. For the same molecule, the Her2 level in experiment [2] was 95.5% (inactive). Further, the differential viability (reversal) in experiment [6] (H69AR cells + 2 uM doxorubicin) is -4.92% (inactive). Moreover, the inhibition is -4.93% (inactive) in experiment [7] and -3.77% (inactive) in experiment [8].
For `O=c1[nH]c(/C(=N\O)c2ccccc2)no1`, the viability is 93.5% in experiment [1]; 93.5% (inactive) in experiment [3]; 83.2% (inactive) in experiment [4]; 73.2% (inactive) in experiment [5]; 40.7% in experiment [6] (setting [9]); 73.2% in experiment [6] (setting [10]). Also, the Her2 level in experiment [2] is 82% (inactive). Moreover, the differential viability (reversal) in experiment [6] (H69AR cells + 2 uM doxorubicin) is 32.5% (inactive). Also, the inhibition is -0.39% (inactive) in experiment [7] and 5.74% (inactive) in experiment [8].
With `CCN(CC)c1ccc(CNc2ccc(Br)cn2)cc1`, the viability in experiment [1] is 108%; in experiment [3] it was 108% (inactive); in experiment [4], 106% (inactive); in experiment [5], 90.7% (inactive); in experiment [6] (setting [9]), 105%; in experiment [6] (setting [10]), 90.7%. The Her2 level in experiment [2] was 92.5% (inactive). Moreover, the differential viability (reversal) in experiment [6] (H69AR cells + 2 uM doxorubicin) was -14.7% (inactive). In addition, the inhibition is -0.66% (inactive) in experiment [7] and -3.11% (inactive) in experiment [8].
As to `CCOc1cccc(OCCOCCN2CCCC2)c1`, the viability in experiment [1] was 107%; in experiment [3], 107% (inactive); in experiment [4] it was 91.3% (inactive); in experiment [5], 89.4% (inactive); in experiment [6] (setting [9]), 90.5%; in experiment [6] (setting [10]) it was 89.4%. The Her2 level in experiment [2] was 89% (inactive). Also, the differential viability (reversal) in experiment [6] (H69AR cells + 2 uM doxorubicin) was -1.11% (inactive). The inhibition was -6.22% (inactive) in experiment [7] and -3.17% (inactive) in experiment [8].
